# Where “and” joins values, the source holds several entries; their conditions need not be identical. Equal entries are not always repeated.
# Test system: HEK-293T
# Test: Multiplex assay against HEK293T;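 for Population Tubulin-Different-Phenotype (%): share of the cells with healthy nuclei that show this phenotype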
# Type: toxicity, cell-based
# Settings: human
# Outline: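 Values for tubulin, mitochondrial-mass and membrane-permeability phenotypes are per cents of cells with healthy nuclei. These cells were identified by CellPathfinder machine-learning gating of live cells that had been stained at seeding with Hoechst33342, BioTracker Green Microtubule Cytoskeleton Dye, MitoTracker Red and Annexin V Alexa Fluor 680 and imaged on a CQ1 microscope at 37°C and 5% CO2 after compound addition. The gating first set Hoechst high-intensity objects apart from normal cells, then split normal cells into healthy, pyknosed or fragmented nuclei, and pyknosed cells into mitotic or apoptotic.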
# [1] = 12 h, 10 µM, compound concentration 10 uM, replicate 1
# [2] = 12 h, 10 µM, compound concentration 10 uM, replicate 2
# [3] = 24 h, 10 µM, compound concentration 10 uM, replicate 1
# [4] = 24 h, 10 µM, compound concentration 10 uM, replicate 2
# [5] = 12 h, 1 µM, compound concentration 1 uM, replicate 1
# [6] = 12 h, 1 µM, compound concentration 1 uM, replicate 2
# [7] = 24 h, 1 µM, compound concentration 1 uM, replicate 1
# [8] = 24 h, 1 µM, compound concentration 1 uM, replicate 2
smiles,measurement,setting,value
CCN(CC)S(=O)(=O)Nc1cccc(-c2ccc3c(NC(=O)C4CC4)n[nH]c3c2)c1,Population Apoptotic (%),[1],14% and 17%
same,Population Fragmented Nuclei (%),[1],23% and 22%
same,Population Healthy Nuclei (%),[1],31% and 60%
same,Population Hoechst High Intensity Objects (%),[1],17% and 14%
same,Population Membrane Permeable-Phenotype (%),[1],7% and 4%
same,Population Mitochondria Different-Phenotype (%),[1],5% and 3%
same,Population Mitotic Cells (%),[1],85% and 82%
same,Population Normal (%),[1],82% and 85%
same,Population Pyknosed Nuclei (%),[1],45% and 17%
same,Population Tubulin-Different-Phenotype (%),[1],6% and 1%
same,Total Cell Count,[1],531 and 471
same,Population Apoptotic (%),[2],13% and 5%
same,Population Healthy Nuclei (%),[2],76% and 84%
same,Population Hoechst High Intensity Objects (%),[2],4% and 2%
same,Population Membrane Permeable-Phenotype (%),[2],1% and 0%
same,Population Mitotic Cells (%),[2],86% and 94%
same,Population Normal (%),[2],95% and 97%
same,Population Tubulin-Different-Phenotype (%),[2],10% and 4%
same,Total Cell Count,[2],940 and 1848
same,Population Apoptotic (%),[3],19% and 16%
same,Population Fragmented Nuclei (%),[3],22% and 21%
same,Population Healthy Nuclei (%),[3],34% and 70%
same,Population Hoechst High Intensity Objects (%),[3],14% and 9%
same,Population Membrane Permeable-Phenotype (%),[3],7% and 8%
same,Population Mitotic Cells (%),[3],80% and 83%
same,Population Normal (%),[3],85% and 90%
same,Total Cell Count,[3],487 and 501
same,Population Apoptotic (%),[4],4% and 8%
same,Population Healthy Nuclei (%),[4],67% and 71%
same,Population Hoechst High Intensity Objects (%),[4],4% and 6%
same,Population Membrane Permeable-Phenotype (%),[4],2% and 1%
same,Population Mitochondria Different-Phenotype (%),[4],22%
same,Population Mitotic Cells (%),[4],95% and 91%
same,Population Normal (%),[4],95% and 93%
C=CCn1c(=O)c2cnc(Nc3ccc(N4CCN(C)CC4)cc3)nc2n1-c1cccc(C(C)(C)O)n1 [ADAVOSERTIB],Population Apoptotic (%),[5],16%
same,Population Fragmented Nuclei (%),[5],23%
same,Population Healthy Nuclei (%),[5],36%
same,Population Hoechst High Intensity Objects (%),[5],14%
same,Population Membrane Permeable-Phenotype (%),[5],4%
same,Population Mitochondria Different-Phenotype (%),[5],3%
same,Population Mitotic Cells (%),[5],83%
same,Population Normal (%),[5],85%
same,Population Pyknosed Nuclei (%),[5],39%
same,Population Tubulin-Different-Phenotype (%),[5],2%
same,Total Cell Count,[5],606
same,Population Apoptotic (%),[6],13%
same,Population Fragmented Nuclei (%),[6],7%
same,Population Healthy Nuclei (%),[6],62%
same,Population Hoechst High Intensity Objects (%),[6],3%
same,Population Membrane Permeable-Phenotype (%),[6],3%
same,Population Mitochondria Different-Phenotype (%),[6],16%
same,Population Mitotic Cells (%),[6],86%
same,Population Normal (%),[6],96%
same,Population Pyknosed Nuclei (%),[6],30%
same,Population Tubulin-Different-Phenotype (%),[6],15%
same,Total Cell Count,[6],1183
same,Population Apoptotic (%),[1],12%
same,Population Fragmented Nuclei (%),[1],20%
same,Population Healthy Nuclei (%),[1],22%
same,Population Hoechst High Intensity Objects (%),[1],17%
same,Population Membrane Permeable-Phenotype (%),[1],16%
same,Population Mitochondria Different-Phenotype (%),[1],16%
same,Population Mitotic Cells (%),[1],87%
same,Population Normal (%),[1],82%
same,Population Pyknosed Nuclei (%),[1],56%
same,Population Tubulin-Different-Phenotype (%),[1],47%
same,Total Cell Count,[1],637
same,Population Apoptotic (%),[2],9%
same,Population Fragmented Nuclei (%),[2],15%
same,Population Healthy Nuclei (%),[2],27%
same,Population Hoechst High Intensity Objects (%),[2],2%
same,Population Membrane Permeable-Phenotype (%),[2],4%
same,Population Mitochondria Different-Phenotype (%),[2],32%
same,Population Mitotic Cells (%),[2],90%
same,Population Normal (%),[2],97%
same,Population Tubulin-Different-Phenotype (%),[2],70%
same,Total Cell Count,[2],1182
same,Population Apoptotic (%),[7],17%
same,Population Fragmented Nuclei (%),[7],22%
same,Population Healthy Nuclei (%),[7],46%
same,Population Hoechst High Intensity Objects (%),[7],9%
same,Population Membrane Permeable-Phenotype (%),[7],6%
same,Population Mitochondria Different-Phenotype (%),[7],5%
same,Population Mitotic Cells (%),[7],82%
same,Population Normal (%),[7],90%
same,Population Pyknosed Nuclei (%),[7],30%
same,Population Tubulin-Different-Phenotype (%),[7],6%
same,Total Cell Count,[7],590
same,Population Apoptotic (%),[8],16%
same,Population Fragmented Nuclei (%),[8],7%
same,Population Healthy Nuclei (%),[8],58%
same,Population Hoechst High Intensity Objects (%),[8],4%
same,Population Membrane Permeable-Phenotype (%),[8],5%
same,Population Mitochondria Different-Phenotype (%),[8],14%
same,Population Mitotic Cells (%),[8],83%
same,Population Normal (%),[8],95%
same,Population Pyknosed Nuclei (%),[8],33%
same,Population Tubulin-Different-Phenotype (%),[8],32%
same,Total Cell Count,[8],1164
same,Population Apoptotic (%),[3],21%
same,Population Fragmented Nuclei (%),[3],27%
same,Population Healthy Nuclei (%),[3],26%
same,Population Hoechst High Intensity Objects (%),[3],18%
same,Population Membrane Permeable-Phenotype (%),[3],12%
same,Population Mitochondria Different-Phenotype (%),[3],32%
same,Population Mitotic Cells (%),[3],78%
same,Population Normal (%),[3],81%
same,Population Pyknosed Nuclei (%),[3],46%
same,Population Tubulin-Different-Phenotype (%),[3],56%
same,Total Cell Count,[3],609
same,Population Apoptotic (%),[4],20%
same,Population Fragmented Nuclei (%),[4],15%
same,Population Healthy Nuclei (%),[4],39%
same,Population Hoechst High Intensity Objects (%),[4],3%
same,Population Membrane Permeable-Phenotype (%),[4],3%
same,Population Mitochondria Different-Phenotype (%),[4],53%
same,Population Mitotic Cells (%),[4],79%
same,Population Normal (%),[4],96%
same,Population Pyknosed Nuclei (%),[4],44%
same,Population Tubulin-Different-Phenotype (%),[4],80%
same,Total Cell Count,[4],1042
